Screening data as filed in PubChem.
The full list was thinned out, with hits kept by preference.
UPR XBP1 act: activators of adaptive XBP1 UPR arm, primary screen, cell-based, CHO-XBP1 luciferase reporter, luminescence, uHTS; 330,000 compounds, 0.33% hits; IRE1-XBP1 UPR activation; percent of tunicamycin response, DMSO as zero; activation, % at 20 µM; AID 463104, 2010;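 active = versus positive control, 20 µM dose yields 30% or more activation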
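Material – CHO cell line with stable XBP1 luciferase reporter · Buffer or medium – F12 plus 10% FBS · Compound – single point, 20 µM final compound, 1% DMSO · Schedule – 16-18 h cell attachment at 37 °C, then 6 h compound exposure · Signal – Steady-Glo luminescence read · Benchmarks – high control tunicamycin 10 µg/mL final, low control DMSO vehicle only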
CHOP UPR activ: activators of apoptotic CHOP UPR arm, primary screen, cell-based, CHO-CHOP luciferase reporter, luminescence, uHTS; activation, % at 10 µM; 330,000 compounds, 0.34% hits; UPR activation; percent of tunicamycin response over DMSO baseline;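 active = at 10 µM dose, activation of 40% or more, normalized to positive control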
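System: CHO CHOP reporter cells. Amount: 500 cells per well. Buffer or medium: F12 medium, 10% FBS. Compound dosing: one dose, 10 µM in 0.5% DMSO. Incubation: 6 h compound exposure at 37 °C after overnight seeding. Technique: Steady-Glo luciferase luminescence. Benchmarks: tunicamycin and DMSO controls.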
CHOP inhibitor: inhibitors of CHOP promoter induction, primary screen, cell-based, unfolded protein response, luciferase reporter. CHO-K1 CHOP-promoter luciferase, tunicamycin-induced, 15-18 h. 220,000 compounds, 3.8% hits. inhibition, % at 10 µM. AID 2732, 2010;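 active = compounds that reduced the stress-induced luciferase reporter signal by more than about 70% of percent inhibition, limit read from the data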
Bfl-1 A1 inh: caspase 3/7 activation in MEF A1-2A-BIM cells, primary screen, A1 inhibitor project, cell-based, luminescence, HTS | 330,000 compounds, 0.066% hits | caspase activation, % (concentration not given with the values) | AID 2462, 2010 | Caspase-Glo 3/7 luminescence, 3 h; percent of clofoctol response, vehicle zero;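 active = over half of replicate activation scores above 10%, or exactly half above 10 with the replicate mean above 10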
CHOP confirm: retest of CHOP induction inhibitors, confirmation, cell-based; shares compounds with CHOP inhibitor; 2,100 compounds, 45% hits; inhibition, % at 10 µM; AID 504437, 2011; CHO-CHOP promoter luciferase reporter, tunicamycin-induced, luminescence;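 active = mean of three repeat readings of reporter signal inhibition above a set limit, cut at about 70% in these data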
CHOP UPR conf: activators of apoptotic CHOP UPR arm, confirmation, cell-based, CHO-CHOP luciferase reporter, single concentration; shares compounds with CHOP UPR activ; CHO-CHOP cells, CHOP-luciferase reporter luminescence; percent of tunicamycin response, DMSO as zero; activation, % at 10 µM; 1,000 compounds, 64% hits; in the data active = activation above about 33%
XBP1 UPR conf: IRE1-XBP1 UPR arm activators, confirmation, cell-based, CHO-XBP1 luciferase reporter, luminescence, single concentration; shares compounds with UPR XBP1 act; 1,000 compounds, 63% hits; activation, % at 20 µM;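 active = reporter signal at least 30% of the positive control's activation in two or more of four replicate wells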
Large screens that a line does not name were inactive (follow-up assays come after a bar, where shown).

CCOC(=O)c1sc(NC(=O)CSc2nc(C)cc(-c3ccccc3)n2)c(C#N)c1C	none
CCCCCCCCCn1c2c(c(=N)c3c1CCC3)CCCC2	UPR XBP1 act 44.2, CHOP UPR activ 72.1, CHOP inhibitor 105.9 (no result: Bfl-1 A1 inh) | CHOP confirm inactive | CHOP UPR conf 79.3 | XBP1 UPR conf 44.3
Oc1ccc[n+](CCCCC[n+]2cccc(O)c2)c1	none
CC(C)Cn1c2c(c(=O)[nH]c1=O)C(C(F)(F)F)(C(F)(F)F)N=C(CCC1CCCCC1)N2	UPR XBP1 act 32.6, CHOP inhibitor 101.8 | CHOP confirm 82.3 | XBP1 UPR conf 37.8
Cc1ccc(/C=C2\SC(=S)N(CCCC(=O)Nc3nccs3)C2=O)cc1	none
COc1ccc(-c2ccnc(SCC(=O)c3ccc(OC)c(OC)c3)n2)cc1	none
COc1ccc(OCc2n(CC(=O)OC3CC(C)CCC3C(C)C)c3ccccc3[n+]2C)cc1 (stereo not given)	UPR XBP1 act 35.9, CHOP inhibitor 96.9 | CHOP confirm 94.9 | XBP1 UPR conf 32.5
Cc1cccc(NC(=O)CSc2nc(C)c(CC(=O)c3ccc(Br)cc3)c(C)c2C#N)c1C	UPR XBP1 act 48.1, CHOP inhibitor 102.5 | CHOP confirm 106.4 | XBP1 UPR conf 98.2
O=[N+]([O-])c1ccc(/C=N/n2c(C3CCCCC3)n[nH]c2=S)cc1	UPR XBP1 act 34.0, CHOP inhibitor 105.4 | CHOP confirm 113.1 | XBP1 UPR conf inactive
O=C(Nc1ccc(O)c(-c2nc3ccccc3s2)c1)c1cc(=O)c2ccccc2o1	UPR XBP1 act 41.6, CHOP inhibitor 107.9 | CHOP confirm inactive | XBP1 UPR conf 93.5
O=C(/C=C/c1ccccc1)NC(NC(=S)Nc1cccc(Cl)c1)C(Cl)(Cl)Cl (stereo not given)	UPR XBP1 act 51.2, CHOP inhibitor 110.6 | CHOP confirm inactive | XBP1 UPR conf 30.2
CCOC(=O)c1c(C)[nH]c(C(=O)OCC(=O)Nc2cccnc2Cl)c1C	none (no result: CHOP inhibitor)
O=C(/C=C\c1cn(-c2ccccc2)nc1-c1ccccc1)Nc1nccs1	UPR XBP1 act 105.7, CHOP UPR activ 50.9, CHOP inhibitor 108.0 | CHOP confirm 104.8 | CHOP UPR conf inactive | XBP1 UPR conf 113.3
O=C(Cn1nnc(-c2ccccc2)n1)NCc1ccco1	none
CN(C)c1ccc(C(=O)OCc2ccccc2)cc1	none
Cc1ccc(Sc2c(O)c3ccccc3n(C)c2=O)cc1	none (no result: UPR XBP1 act, CHOP UPR activ, Bfl-1 A1 inh)
Cc1ccc(CC(NC(=O)c2ccc(C)cc2)C(=O)O)cc1 (stereo not given)	none (no result: CHOP inhibitor, Bfl-1 A1 inh)
COc1cc(/C=C(\C#N)c2nc3ccccc3[nH]2)cc(Br)c1OCc1ccc(F)cc1	UPR XBP1 act 109.8, CHOP inhibitor 104.2 | CHOP confirm 84.1 | XBP1 UPR conf 128.2
Cc1ccc(OCCSc2nc3ccccc3n2CCC(=O)O)cc1	none (no result: CHOP inhibitor)
Cc1nc(SCC(=O)Nc2ccc(F)cc2)c(C#N)c(C)c1CC(=O)c1ccc(Br)cc1	UPR XBP1 act 97.5, CHOP UPR activ 57.0, CHOP inhibitor 103.0 | CHOP confirm 96.8 | CHOP UPR conf 34.9 | XBP1 UPR conf 67.8
CCOC(=O)c1c(NC(=O)CN2CCCc3ccccc32)sc(C)c1C	none
CC(=O)N(Cc1cc2ccccc2[nH]c1=O)c1ccc(C)cc1	none (no result: CHOP inhibitor)
